STAT1 inh = inhibitors of IFN-gamma induced STAT1 signaling | NIH 3T3 STAT1-luciferase reporter, luminescence | inhibition, % at 5.5 µM | hit rate 0.35% among 200,000 | AID 920;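 active = inhibition above a set limit, the mean inhibition across all tested compounds plus 3 SD, cut at about 34% in these data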;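 also: 0% = IFN-gamma with DMSO and 100% = IFN-gamma with 300 µM nifuroxazide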
NF-kB expr up = NF-kB expression increase, human neuronal cells; AID 1239; fold change at 12.5 µM; NF-kB reporter expression; stronger effect = higher value; hit rate 1.6% among 190,000; in the data active = fold change above about 3.3
APP 5'UTR act = activates APP 5'UTR luciferase reporter; SH-SY5Y APP 5'UTR luciferase reporter, luminescence; zero percent = DMSO vehicle wells; hit rate 1% among 190,000; AID 1276; activation, % at 2 µM;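 active = activation above a set limit, based on mean plus 3 SD of controls, cut at about 140% in these data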
STAT3 activator = activators of IL-6 induced STAT3 signaling; U3A cells, IL-6 STAT3-luciferase reporter, luminescence; 100% = signal with IL-6 EC80 alone; activation (% of control), % at 5.6 µM; hit rate 0.91% among 190,000; AID 871;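 active = activation above the screen-wide mean of compound activation plus 3 SD, cut at about 130% in these data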;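 also: 0% = background luminescence of wells with medium and substrate only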
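Detection: reporter luminescence signal / Assay system: STAT1-lacking human U3A cells, STAT3 luciferase reporter / Incubation: compound pre-incubation 1 h before IL-6, then 6 h stimulation at 37 °C / Control set: IL-6-only high control / Read-out: % activation relative to IL-6 control / Probe or stimulus: Interleukin-6, 33 ng/mL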
STAT3 blocker = inhibitors of IL-6 induced STAT3 signaling | U3A cells, IL-6 STAT3-luciferase reporter, luminescence; host cell line lacks STAT1 | inhibition, % at 5.5 µM | hit rate 0.89% among 190,000;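 active = inhibition above the mean inhibition across all screened compounds plus 3 SD, cut at about 44% in these data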;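 also: 0% = DMSO only wells and 100% = 100 µM nifuroxazide control wells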
STAT1 activator = activators of IFN-gamma induced STAT1 signaling. NIH 3T3 STAT1-luciferase reporter, luminescence; 100% = IFN-gamma alone, no compound. activation (% of control), % at 5.5 µM. hit rate 2.6% among 200,000. AID 932;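 active = activation above the screen-wide mean activation plus 3 SD, cut at about 130% in these data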;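 also: raw ratio to IFN-gamma control signal so 100% means no change and 0% no light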
* marks the source's active call; other numbers are inactive results; x = not tested or not shown. Shown are actives, neighbours in structure and some others; about 4.9% of the full set was active somewhere.

SMILES | STAT1 inh | NF-kB expr up | APP 5'UTR act | STAT3 activator | STAT3 blocker | STAT1 activator
Cn1c(COc2ccc(Br)cc2)nnc1SC1CCc2ccccc2C1=O (configuration not stated) | 2.6 | 0.85 | 1.9 | 132.9* | -42.5 | 97.7
COc1cc(-c2nnc(COC(=O)c3c4c(nc5ccccc35)CCCC4)o2)cc(OC)c1OC | 17.5 | 0.95 | -0.6 | 96.3 | 14.3 | 84.3
CCOc1ccc(NC(=O)Nc2cccs2)cc1 | -24.5 | 4.52* | x | 91.6 | 16.2 | 122.6
Cc1ccc2nc(N/C(=N/S(=O)(=O)c3cccs3)c3ccccc3Cl)sc2c1 | -1.9 | 0.9 | 29.0 | 88.0 | 17.0 | 99.4
CCCCNC(=O)C1CC(c2cccc([N+](=O)[O-])c2)=NO1 (configuration not stated) | -44.7 | 3.5* | 50.2 | 118.1 | -12.4 | 140.3*
COc1ccc(-c2cn3cc(Br)cnc3n2)cc1 | -39.7 | 2.17 | 100.4 | 90.2 | 15.6 | 134.6*
CCOC(=O)c1c(NC(=O)CN2C(=O)NC(C)(c3ccccc3)C2=O)sc(C)c1C (configuration not stated) | 1.5 | 0.88 | -17.7 | 102.6 | -5.8 | 98.7
CC(C)OC(=O)CSc1nc2cc3c(cc2cc1C#N)OCO3 | -14.3 | 1.35 | 84.0 | 107.0 | -6.1 | 113.0
COCCNC(=S)N1CCC(NC(=O)c2ccco2)CC1 | -2.6 | 1.21 | 8.9 | 95.6 | 9.4 | 100.8
Cc1cc(N/C=C/C(=O)c2cccs2)ccc1F | -25.6 | 7.58* | 177.7* | 119.2 | -14.4 | 121.6
CC1=NN(c2ccccc2)C(=O)/C1=C\c1cn(CCC#N)nc1-c1ccc(Cl)cc1 | -0.6 | 1.45 | -9.1 | 108.7 | -6.0 | 100.5
O=C(c1ccco1)N1CCN(C(=O)c2cc(-c3ccccn3)nc3ccc(Cl)cc23)CC1 | -0.8 | 0.47 | 4.6 | 135.4* | -37.9 | 100.7
COc1ccc(C2CC(c3ccc4ccccc4c3)=NN2C(=O)CNC2CCCCC2)cc1 (configuration not stated) | 1.7 | 0.96 | -0.5 | 100.9 | 1.0 | 97.0
Cc1nc2c(C(=O)N3CCN(C)CC3)cnn2c(C)c1Cc1ccc(Cl)cc1 | 2.2 | 0.87 | x | 106.2 | -7.3 | 94.8
COc1cc(/C=C2\SC(=Nc3ccc(O)cc3)NC2=O)cc(OC)c1O | 5.7 | 1.2 | -7.3 | 96.8 | 11.9 | 94.8
CC1=Nc2ccccc2N=C(N)C1c1ccccc1 (configuration not stated) | -54.8 | 1.03 | 191.9* | 108.7 | -5.6 | 146.1*
COc1ccc2[nH]c(=O)c(CNc3ccccc3)cc2c1 | -32.6 | 1.25 | 42.9 | 121.8 | -26.3 | 129.1*
Cc1ccc(-c2nc3ccccc3[nH]2)cc1NC(=O)c1ccco1 | -5.6 | 1.13 | 11.3 | 79.1 | 27.5 | 105.2
O=C(Nc1ccc2c(c1)OCO2)Nc1ccc(Br)cn1 | -53.2 | 2.07 | 18.2 | 108.0 | -7.0 | 149.1*
O=C(O)/C=C/c1ccc2ccccc2n1 | 5.3 | 1.17 | 2.4 | 97.1 | 7.2 | 93.7
O=C(COC(=O)c1ccc(F)cc1F)NC1CC1 | -0.9 | 1.32 | -4.3 | 104.9 | -0.7 | 102.5
Fc1ccc(N/N=C/c2ccc(N3CCOCC3)cc2)c(F)c1 | -33.9 | 3.57* | 92.3 | 93.0 | 12.4 | 131.1*
COc1cc(/C=C(\C#N)c2nc3ccccc3[nH]2)ccc1OC(=O)c1ccco1 | -16.7 | 1.07 | 66.0 | 96.1 | 4.9 | 114.7
CC(C)CN1CCN(Cc2ccc3ncccc3c2)CC1CCO (configuration not stated) | -2.1 | 0.88 | 1.3 | 101.9 | 9.3 | 101.0
Cc1nc2ccc(NC(=O)NCCCO)cc2s1 | 3.1 | 1.43 | -15.2 | 87.6 | 14.9 | 96.4
SMILES | STAT1 inh | NF-kB expr up | APP 5'UTR act | STAT3 activator | STAT3 blocker | STAT1 activator
CN(C)CCCN1C(=O)c2cccc3c([N+](=O)[O-])ccc(c23)C1=O | -48.3 | 4.27* | -79.7 | 108.6 | -4.9 | 142.6*
O=C(/C=C/c1ccccc1)Nc1cccc(C(=O)O)c1 | 95.8* | 5.06* | -64.3 | 9.8 | 107.0* | 10.6
Cc1cc(C(=O)Nc2cccc(C(=O)O)c2)oc1C | 55.1* | 7.04* | -1.7 | 30.5 | 87.3* | 49.2
Cc1cccc(N/N=C2/COC(C)(C)CC2=O)c1 | -40.0 | 1.23 | 70.9 | 97.0 | 1.5 | 135.6*
COC1=C(c2ccccc2)C(=O)c2ccccc2C1=O | 0.3 | 1.18 | -12.2 | 101.0 | -1.1 | 99.7
Cc1ccc(-n2cnc3cc(NCc4cccs4)ccc32)cc1 | -30.7 | 1.45 | 21.1 | 93.4 | 7.9 | 119.8
CC(C(O)C12CC3CC(CC(C3)C1)C2)N1CCCCC1 (configuration not stated) | -6.3 | 1.03 | 11.8 | 96.3 | 15.3 | 105.0
O=C(N/N=C/c1ccc(OC(F)F)cc1OC(F)F)c1cccc(S(=O)(=O)N2CCOCC2)c1 | 18.3 | 1.05 | -2.3 | 97.9 | 10.1 | 82.0
Cc1ccc(S(=O)(=O)Nc2ccc3c(c2)ncn3C(C)(C)C)cc1 | 9.9 | 1.13 | -4.9 | 99.0 | 7.5 | 91.2
COc1ccc(/C=C/C(=O)c2c(C)nc3ccccn23)cc1 | -44.8 | 1.71 | 106.5 | 100.9 | 4.9 | 140.9*
Cc1ccc(S(=O)(=O)/N=C(/NC(=S)Nc2ccccc2)c2ccccc2)cc1 | -54.9 | 5.97* | 143.5* | 113.3 | -12.0 | 150.4*
C/C(=N\N=C\c1ccccc1F)c1nnn(-c2nonc2N)c1C | -47.0 | 2.03 | 19.6 | 96.1 | 6.8 | 142.0*
Cc1ccc(-c2nnc(SCC(=O)NC3CCS(=O)(=O)C3)nc2-c2ccc(C)cc2)cc1 (configuration not stated) | -5.2 | 1.12 | -21.4 | 95.4 | 5.4 | 104.6
Cc1nc(N2CCCCC2)nc(N2CCCCC2)c1C=O | -10.9 | 1.02 | -5.0 | 111.6 | -7.1 | 107.7
O=C(Nc1ccc([N+](=O)[O-])cc1)C(Cc1ccccc1)N1C(=O)c2cccc3cccc(c23)C1=O (configuration not stated) | -0.3 | 0.97 | 8.4 | 135.1* | -44.3 | 100.4
Cc1ccccc1-n1c(C)cc(/C=C(\C#N)C(=O)NCC2CCCO2)c1C (configuration not stated) | -56.2 | 1.05 | 122.6 | 122.7 | -27.2 | 149.3*
COc1ccccc1Oc1ccc(N/C=C/C(=O)c2ccco2)cc1 | -46.0 | 5.21* | 71.8 | 103.3 | -4.4 | 143.1*
Cc1ccc(NC(=O)c2ccc(OCC3CCCO3)cc2)cc1 (configuration not stated) | -34.8 | 3.42* | 108.4 | 105.8 | -9.9 | 135.6*
CCOC(=O)c1ccc2nc3c(cc2c1)CCS3 | -38.2 | 2.21 | 45.0 | 85.6 | 18.6 | 135.0*
CCN1C=C(C(=O)OC)C(c2cccc(OC)c2OC)C(C(=O)OC)=C1 | 0.6 | 1.78 | 0.2 | 102.5 | 2.9 | 97.5
Cc1cc(Oc2cc(N)cc([N+](=O)[O-])c2)ccc1Cl | -10.9 | 1.1 | 1.9 | 109.1 | -10.3 | 109.7
CCOC(=O)c1ccc2nc(C)c(CCC(C)=O)c(Cl)c2c1 | -32.4 | 1.71 | 53.1 | 93.7 | 13.7 | 129.2*
O=c1oc2cc(O)ccc2cc1-c1nc2c(s1)CCc1ccccc1-2 | 1.3 | 0.86 | 4.1 | 97.3 | 7.7 | 98.8
CC1(c2ccccc2Cl)NC(=O)N(CC(=O)NCc2ccco2)C1=O (configuration not stated) | 14.5 | 1.17 | 0.2 | 101.4 | 0.7 | 85.8

High-throughput results deposited in PubChem BioAssay by several laboratories.
